Experimental data published in article PMC4714923 (Biochemistry, 2015).

Assays:
FKBP51 = biological target: T1, FKBP51 (Homo sapiens, UniProt Q13451); assay: FP binding of C-terminal Hsp70/90 tracers to FKBP51; settings: pH 7.4, full-length FKBP51
T1 sequence (Q13451 1-457): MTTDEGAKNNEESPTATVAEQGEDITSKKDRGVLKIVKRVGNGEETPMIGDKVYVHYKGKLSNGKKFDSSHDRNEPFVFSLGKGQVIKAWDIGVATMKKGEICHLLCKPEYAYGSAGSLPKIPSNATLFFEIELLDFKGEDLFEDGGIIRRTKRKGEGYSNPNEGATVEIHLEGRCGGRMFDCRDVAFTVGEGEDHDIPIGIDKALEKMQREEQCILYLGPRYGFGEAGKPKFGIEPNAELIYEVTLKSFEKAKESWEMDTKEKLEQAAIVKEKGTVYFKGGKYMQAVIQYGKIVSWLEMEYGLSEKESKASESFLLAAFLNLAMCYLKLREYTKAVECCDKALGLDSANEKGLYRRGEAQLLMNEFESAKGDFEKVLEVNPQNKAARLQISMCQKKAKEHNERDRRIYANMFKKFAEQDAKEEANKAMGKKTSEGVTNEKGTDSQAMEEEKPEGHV

CHIP = biological target: T2, CHIP (Homo sapiens, UniProt Q9UNE7); assay: FP binding of C-terminal Hsp70/90 tracers to CHIP; settings: pH 7.4, full-length CHIP
T2 sequence (Q9UNE7 1-303): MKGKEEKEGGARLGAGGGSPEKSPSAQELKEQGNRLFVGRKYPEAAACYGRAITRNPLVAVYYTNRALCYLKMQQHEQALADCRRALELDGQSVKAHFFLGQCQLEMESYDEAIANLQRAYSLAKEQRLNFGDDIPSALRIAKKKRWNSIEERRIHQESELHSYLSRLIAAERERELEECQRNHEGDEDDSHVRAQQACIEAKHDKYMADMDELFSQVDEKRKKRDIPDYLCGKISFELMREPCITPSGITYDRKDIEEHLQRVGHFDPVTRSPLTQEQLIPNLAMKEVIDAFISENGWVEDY

DnaJC7 = biological target: T3, DnaJC7 (Homo sapiens, UniProt Q99615); assay: FP binding of C-terminal Hsp70/90 tracers to DnaJC7; settings: pH 7.4, full-length DnaJC7
T3 sequence (Q99615 1-494): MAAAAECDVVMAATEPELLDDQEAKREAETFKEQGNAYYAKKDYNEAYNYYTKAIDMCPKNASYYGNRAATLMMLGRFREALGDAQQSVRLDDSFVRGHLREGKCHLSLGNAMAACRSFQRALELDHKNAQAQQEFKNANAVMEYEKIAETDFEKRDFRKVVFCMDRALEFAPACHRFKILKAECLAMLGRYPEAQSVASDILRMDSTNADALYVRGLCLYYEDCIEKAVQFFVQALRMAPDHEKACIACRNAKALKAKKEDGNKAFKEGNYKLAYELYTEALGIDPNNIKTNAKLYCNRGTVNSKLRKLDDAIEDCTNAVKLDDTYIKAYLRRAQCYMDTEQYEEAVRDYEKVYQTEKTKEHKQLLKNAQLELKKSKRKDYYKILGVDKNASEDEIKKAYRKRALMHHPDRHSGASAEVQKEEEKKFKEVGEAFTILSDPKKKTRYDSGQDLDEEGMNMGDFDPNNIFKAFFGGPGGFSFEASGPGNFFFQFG
How it was run: (§1)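 Full-length human protein, made in E. coli BL21(DE3) and Ni-NTA purified (DnaJC7 kept its His-tag; Hop and FKBP52 were TEV-cleaved and gel-filtered). Twofold dilutions (0–125 μM final) with 20 nM N-terminal 5-Fam-aminohexanoyl C-terminal Hsp70/90 peptide in 50 mM HEPES, 75 mM NaCl, 0.001% Triton X-100, pH 7.4. 30 min at RT, dark. FP (ex 485/em 530 nm) isotherms. ≥2 runs in triplicate, mean ± SEM.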

Hop = Hop (Homo sapiens, UniProt P31948); assay: FP binding of C-terminal Hsp70/90 tracers to Hop
How it was run: as §1

FKBP52 = biological target: T4, FKBP52 (Homo sapiens, UniProt Q02790); assay: FP binding of C-terminal Hsp70/90 tracers to FKBP52; settings: pH 7.4, full-length FKBP52
T4 sequence (Q02790 1-459): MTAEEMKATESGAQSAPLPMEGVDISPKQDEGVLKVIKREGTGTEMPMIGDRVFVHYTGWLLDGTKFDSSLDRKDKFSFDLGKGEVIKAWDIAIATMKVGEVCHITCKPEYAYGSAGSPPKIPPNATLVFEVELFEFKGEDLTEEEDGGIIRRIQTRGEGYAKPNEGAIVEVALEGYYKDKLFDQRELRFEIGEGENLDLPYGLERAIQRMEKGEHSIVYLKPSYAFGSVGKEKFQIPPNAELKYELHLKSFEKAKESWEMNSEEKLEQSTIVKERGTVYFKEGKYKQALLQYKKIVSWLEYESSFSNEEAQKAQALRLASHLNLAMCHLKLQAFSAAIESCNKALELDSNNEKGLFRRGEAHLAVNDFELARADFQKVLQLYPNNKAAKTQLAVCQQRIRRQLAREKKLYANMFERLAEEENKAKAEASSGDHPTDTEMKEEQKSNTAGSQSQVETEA
How it was run: as §1

Sequence of Hop (P31948 whole entry): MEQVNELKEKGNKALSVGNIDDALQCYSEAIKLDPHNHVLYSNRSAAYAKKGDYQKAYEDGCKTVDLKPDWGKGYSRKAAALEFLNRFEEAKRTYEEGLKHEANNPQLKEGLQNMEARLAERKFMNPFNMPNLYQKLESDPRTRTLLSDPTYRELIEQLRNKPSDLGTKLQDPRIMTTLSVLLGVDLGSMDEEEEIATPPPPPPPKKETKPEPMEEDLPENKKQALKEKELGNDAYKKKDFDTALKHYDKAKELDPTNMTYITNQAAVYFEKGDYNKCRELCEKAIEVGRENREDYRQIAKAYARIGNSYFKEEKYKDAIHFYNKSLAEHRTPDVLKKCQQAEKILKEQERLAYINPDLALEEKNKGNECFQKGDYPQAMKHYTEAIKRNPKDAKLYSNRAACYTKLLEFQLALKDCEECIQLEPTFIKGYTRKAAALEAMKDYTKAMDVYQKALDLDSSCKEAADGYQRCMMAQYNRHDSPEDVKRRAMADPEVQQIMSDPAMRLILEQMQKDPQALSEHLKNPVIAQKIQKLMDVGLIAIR

Row | Substance | binding to FKBP51 (in words) (FKBP51) | binding to CHIP (in words) (CHIP) | binding to DnaJC7 (in words) (DnaJC7) | binding to Hop (in words) (Hop; pH 7.4, full-length Hop) | binding to FKBP52 (in words) (FKBP52) | decrease in affinity versus wt tracer (CHIP) | enhanced binding versus wt tracer (Hop; pH 7.4, pseudophosphorylated tracer)
1 | Fam-DVEEM | no affinity | no affinity | no affinity | no affinity | no affinity |  | 
2 | Fam-DDTERMEEVD | unaffected |  | unaffected |  | unaffected | more than 8 fold | ~ 2 fold
